Bioassay records as filed in PubChem BioAssay.
Rpn11 inh – blocks the human proteasome subunit Rpn11; O00487; human 26S proteasome, Ub4-pepOG fluorescence polarization; 20S core pre-blocked with epoxomicin; inhibition, % at 20 µM; hit rate 0.59% among 360,000; AID 588493;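 active = inhibition at 20 µM, scaled to each plate's controls, above about 33%, limit read from the data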
Scp1 inh – inhibitors of human Scp-1 phosphatase | Q9GZU7 | Recombinant Scp1, phosphopeptide, malachite green phosphate absorbance | inhibition, % at 20 µM | hit rate 0.88% among 340,000;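 active = inhibition above about 50% at 20 µM, limit read from the data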
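System: SCP-1 catalytic domain; Reagent: Phospho 17-mer peptide substrate; Doses: one concentration, 20 µM, with 1.0% DMSO; Incubation: 45 min room-temperature reaction, 5 min colour, 30 min stabiliser; Signal: Phosphate-binding colour reagent, absorbance read at 630 nm.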
LMPTP inh – LMPTP (human) inhibition; recombinant LMPTP-A, OMFP fluorogenic substrate, fluorescence intensity; hit rate 0.22% among 360,000; P24666; inhibition, % at 20 µM;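 active = compounds that cut the enzyme signal by at least half of the control window in the single-dose screen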
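Test system: LMPTP-A phosphatase enzyme; input: 0.625 nM LMPTP-A final; reagent: OMFP substrate, 400 µM final; compound dosing: 20 µM single dose, 3% DMSO; incubation: 50 min dark incubation at room temperature; measured by: endpoint fluorescence intensity from OMFP dephosphorylation; measure: % inhibition relative to no-enzyme and uninhibited control wells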
STEP inh – inhibitors of human striatal-enriched phosphatase STEP; inhibition, % at 20 µM; recombinant STEP, OMFP fluorogenic substrate, fluorescence; P54829; AID 588621; hit rate 0.25% among 360,000;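 active = inhibition at 20 µM, scaled per plate between control wells, above about 37%, limit read from the data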
Target sequence (P54829 whole entry, looked up): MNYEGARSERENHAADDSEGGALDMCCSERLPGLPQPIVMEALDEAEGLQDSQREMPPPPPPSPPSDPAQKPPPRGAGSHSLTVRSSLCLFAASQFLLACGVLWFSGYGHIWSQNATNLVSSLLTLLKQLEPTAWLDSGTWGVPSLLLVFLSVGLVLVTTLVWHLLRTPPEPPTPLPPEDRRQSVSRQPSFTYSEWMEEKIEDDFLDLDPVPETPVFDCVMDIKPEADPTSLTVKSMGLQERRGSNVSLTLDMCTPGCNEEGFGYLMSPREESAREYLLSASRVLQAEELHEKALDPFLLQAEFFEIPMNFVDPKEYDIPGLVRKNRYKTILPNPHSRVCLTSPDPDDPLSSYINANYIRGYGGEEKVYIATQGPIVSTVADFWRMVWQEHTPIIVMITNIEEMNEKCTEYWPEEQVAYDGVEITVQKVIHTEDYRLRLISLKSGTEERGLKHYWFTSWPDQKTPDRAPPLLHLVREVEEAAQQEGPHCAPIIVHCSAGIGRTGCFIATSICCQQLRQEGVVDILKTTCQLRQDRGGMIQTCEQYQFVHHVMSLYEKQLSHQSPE
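System: isolated STEP enzyme; schedule: 20 min enzyme reaction at room temperature, protected from light; medium: Bis-Tris buffer pH 6.0, 2.5 mM DTT, 0.005% Tween 20; signal: fluorescence, 480/540 nm; dosing: single compound dose of 20 µM, 1% DMSO final; also added: OMFP substrate, 25 µM final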
DNMT1 block – inhibitors of human DNMT1 | inhibition (reported as % activation of signal), % at 10 µM | P26358 | DNMT1 molecular beacon, Hinp1I cleavage, fluorescence | hit rate 0.83% among 360,000; in the data active = inhibition above about 50%
SUMO1-SIM PPI – modulators of human SUMO1-mediated protein-protein interactions. P63165. SUMO1 binding to a labelled peptide, TR-FRET, 1 h. inhibition, % at 20 µM. hit rate 0.33% among 360,000. AID 602429; in the data active = inhibition above about 37%
Target sequence (P63165 whole entry, looked up): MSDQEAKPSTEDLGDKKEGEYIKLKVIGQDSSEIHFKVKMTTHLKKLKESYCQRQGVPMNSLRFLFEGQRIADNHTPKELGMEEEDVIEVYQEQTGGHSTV
Scp1 confirm – Scp-1 (human) inhibition, single-dose confirmed. recombinant SCP-1 catalytic domain, phosphate release, malachite green absorbance. shares compounds with Scp1 inh. hit rate 61% among 2,500. inhibition, % at 20 µM
Scp-1 MG ctr – interferes with malachite green readout, flagging false Scp-1 hits. shares compounds with Scp1 inh. Colorimetric interference counterscreen, malachite green absorbance 630 nm. apparent inhibition (interference), % at 20 µM. AID 540313. 2,500 tested, under 10 active;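 also: compounds added after enzyme reaction finished so only phosphate colour detection is probed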
Scp-1 Tm shift – validation of human Scp-1 inhibitors by thermal shift binding. hit rate 25% among 1,500. AID 540329. Recombinant SCP1, Sypro Orange thermal shift Tm. thermal shift relative to vanadate control, % at 40 µM. shares compounds with Scp1 inh;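 active = substances whose mean melting-temperature shift, as a percentage of the reference inhibitor's shift, reaches about 5.3%, limit read from the data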
Large screens that a line does not name were inactive (follow-up assays come after a bar, where shown). Shown are actives, neighbours in structure and some others; about 2.3% of the full set was active somewhere.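 The calls were made as follows, unless noted: active = inhibition of at least 30% at 20 µM; inactive = the rest.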

CCN(c1ccccc1)S(=O)(=O)c1ccc(Cl)c(C(=O)NCC2CCCO2)c1 (configuration not stated)	none
O=C1NC2c3c(Cl)sc(Cl)c3C(=O)C2O1 (configuration not stated)	Scp1 inh 79, DNMT1 block 91 | Scp1 confirm 71 | Scp-1 MG ctr inactive | Scp-1 Tm shift 18
CCNC(=O)COc1ccc(/C=C2\COc3ccccc3C2=O)cc1OC	none
Cc1cc(=O)[nH]c(N/N=C/C(C)c2ccccc2)n1 (configuration not stated)	none
CN(C(=O)COC(=O)CCc1c[nH]c2ccccc12)c1ccccc1	none
C[N+]1(CCCOC(=O)C2(c3ccccc3)CCCC2)CCOCC1	Scp1 inh 73.6 | Scp1 confirm 37.1 | Scp-1 MG ctr inactive | Scp-1 Tm shift inactive
Cc1ccsc1/C=C/c1ccc2cccc(O)c2n1	none
Cc1nc(SCC(=O)N2CCCCC2)c2c(C)c(C)sc2n1	none
CC(=O)Nc1ccc(-c2nnc(SCC(=O)n3c4c(c5ccccc53)CCCC4)n2C)cc1	Scp1 inh 84 | Scp1 confirm inactive | Scp-1 MG ctr inactive
OCCCc1cn(-c2ccccc2)c2ccccc12	none
CCCOc1ccc(-c2nnc(-c3cccs3)o2)cc1	Scp1 inh 67 | Scp1 confirm inactive | Scp-1 MG ctr inactive
O=C(O)c1ccc2c(=O)n(-c3ccccc3)c(=S)[nH]c2c1	Scp1 inh 79.0 | Scp1 confirm inactive | Scp-1 MG ctr inactive
O=C(NCc1ccccc1F)c1ccncc1	none
CCOC(=O)c1c(C)[nH]c(C(=O)OCC(=O)c2ccc3c(c2)NC(=O)CO3)c1C	none
CN(C)c1ccc(CNS(=O)(=O)c2csc(C(N)=O)c2)cc1	none | Scp1 confirm inactive | Scp-1 MG ctr inactive
CCN(C(=O)CSc1nc(N)cc(=O)[nH]1)c1c(N)n(Cc2ccccc2)c(=O)[nH]c1=O	none
Nc1cc(C(F)(F)F)ccc1OCC1CCCO1 (configuration not stated)	none
CCCCC(CC)CO (configuration not stated)	none
CCOc1ccc(CCNC(=O)/C=C/c2ccco2)cc1OCC	Scp1 inh 67 | Scp1 confirm inactive | Scp-1 MG ctr inactive
CC(C)Oc1ccc(CNS(=O)(=O)c2csc(C(N)=O)c2)cc1	none | Scp1 confirm inactive | Scp-1 MG ctr inactive
COc1cccc(N2[C@@H](CC(C)=O)c3ccccc3S2(=O)=O)c1	none
Nc1ccc(Br)c2c1C(=O)c1ccccc1C2=O	none (no result: Rpn11 inh, LMPTP inh, STEP inh, DNMT1 block, SUMO1-SIM PPI)
CCOc1ccc(OCC)c(S(=O)(=O)NCCOC23CC4CC(CC(C4)C2)C3)c1	none
Cc1ccc(NC(=O)c2ccc3nc[nH]c3c2)nc1	Scp1 inh 57 | Scp1 confirm 44 | Scp-1 MG ctr inactive | Scp-1 Tm shift inactive
COc1cccc(C(=O)Nc2cccc(-c3nnc(-c4ccco4)o3)c2)c1	none
Cc1ccc(NC(=O)c2noc3c2CCc2ccccc2-3)cc1	Scp1 inh 56 | Scp1 confirm inactive | Scp-1 MG ctr inactive
C[N+]12CCCCC1[C@@H](CO)CCC2 (some centres not stated)	Scp1 inh 55 | Scp1 confirm inactive | Scp-1 MG ctr inactive
Cn1c(NN)nc2c1c(=O)n(Cc1ccccc1)c(=O)n2C	Scp1 inh 68 | Scp1 confirm 62 | Scp-1 MG ctr inactive | Scp-1 Tm shift 9.4
Cn1cc(/C=C/c2cc[n+](C)cc2)c2cc(Cl)ccc21	none (not shown: Rpn11 inh)
COc1ccc2c(c1)c(=O)oc1c(C)c(OCc3cc(C(=O)O)oc3C)ccc12	Scp1 inh 92.5 | Scp1 confirm 94.3 | Scp-1 MG ctr inactive | Scp-1 Tm shift inactive
CC(C)(O)CCCC(C)(O)c1ccc(C(=O)O)cc1O (configuration not stated)	Scp1 inh 61 | Scp1 confirm 52 | Scp-1 MG ctr inactive | Scp-1 Tm shift 6.1
COc1cc(/C=C2\C(=N)N3N=C(S(C)(=O)=O)SC3=NC2=O)ccc1OCCOc1ccccc1C	Scp1 inh 51 | Scp1 confirm 57 | Scp-1 MG ctr inactive | Scp-1 Tm shift 12
CC(C(=O)Nc1nccs1)N1C(=O)C2CC=CCC2C1=O (configuration not stated)	none
CC(=O)COc1ccc2oc(=O)cc(-c3cc4ccccc4o3)c2c1	none
O=[N+]([O-])c1ccc(C(O)C[n+]2ccccc2)cc1 (configuration not stated)	Scp1 inh 96 | Scp1 confirm inactive | Scp-1 MG ctr inactive
Cc1ccc(Cl)cc1N1CCN(C(=O)CCS(=O)(=O)c2ccc3c(c2)NC(=O)CO3)CC1	none
COc1ccccc1NC(=O)c1coc(=O)c(Br)c1	Scp1 inh 66 | Scp1 confirm inactive | Scp-1 MG ctr inactive
N#CCC(=O)Nc1ccc(C(=O)OCC(=O)N2CCN(C(=O)c3ccco3)CC2)cc1	Scp1 inh 90 | Scp1 confirm 64 | Scp-1 MG ctr inactive | Scp-1 Tm shift inactive
Cc1ccc(S(=O)(=O)N(C)c2ccc(C(=O)Nc3c(C)n(C)n(-c4ccccc4)c3=O)cc2)cc1	none
CCC12CCCN3CCC4(C(=C(C(=O)OC)C1)Nc1ccccc14)C32 (configuration not stated)	Scp1 inh 61 | Scp1 confirm inactive | Scp-1 MG ctr inactive
COCc1cc(CN2CCCC2)c(O)c2ncccc12	none
C=CCN(c1ccc(F)cc1)S(=O)(=O)c1cc(C(=O)OCC(=O)N(C)C2CCS(=O)(=O)C2)ccc1Cl (configuration not stated)	none
Cc1ccc(C)c(S(=O)(=O)/N=C2\C=C(NS(=O)(=O)c3ccccc3)C(=O)c3ccccc32)c1	none
O=C(CCc1ccc(O)c(O)c1)NNC(=S)Nc1ccc(Br)cc1Cl	none
Cc1cccc(Nc2ncc3c(n2)CC(c2ccco2)CC3=O)c1 (configuration not stated)	Scp1 inh 85.5, LMPTP inh 59.5 | Scp1 confirm inactive | Scp-1 MG ctr inactive
O=C1NC(=Nc2ccccc2)S/C1=C/c1cccs1	Scp1 inh 76 | Scp1 confirm 59 | Scp-1 MG ctr inactive | Scp-1 Tm shift inactive
O=C(Nc1cccc2nsnc12)c1ccc2c(c1)OCCO2	Scp1 inh 70 | Scp1 confirm inactive | Scp-1 MG ctr inactive
